Assay results taken from ChEMBL document CHEMBL1629700, “Assessment of oritavancin serum protein binding across species” (Antimicrob Agents Chemother, 2010).
≈ marks a conversion by molar mass, not a printed value.

How the values were obtained:
[1] = system: Staphylococcus aureus; assay: Antibacterial activity against Staphylococcus aureus ATCC 29213 grown in CAMHB medium by broth microdilution method in presence of 50 ug/ml CaCl2 and 95% rat serum; assay type: functional
How it was run: (§1)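 Broth microdilution MIC run in a matrix of 95% pooled serum, or 95% ultrafiltrate of that serum (50 kDa cutoff, albumin excluded), plus 5% CAMHB. Arithmetic dilutions ran from 20 to 0.3 μg/ml in CAMHB with 50 μg/ml CaCl2. Means came from 8 replicates (mouse 4 to 8). Beagle dog serum was used for dog.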

[2] = Protein binding in human serum by broth microdilution method; assay type: ADME, cell-free; conditions: read-out: PB (converted)
How it was run: (§2)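 Pooled serum (dog: beagle) and its ultrafiltrate (50 kDa cutoff, excludes albumin) were used. Broth microdilution MICs against S. aureus ATCC 29213 were read with arithmetic drug dilutions, made in CAMHB with 0.002% polysorbate-80, in 95% serum or 95% ultrafiltrate plus 5% CAMHB. % bound = (1 − mean MIC ultrafiltrate/mean MIC serum) × 100. Human, rat and dog used 8 replicates; mouse used 4–8.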

[3] = Protein binding in rat serum by broth microdilution method; assay type: ADME, cell-free; conditions: read-out: PB (converted); how it was run: as §2
[4] = system: Staphylococcus aureus; assay: Antibacterial activity against Staphylococcus aureus ATCC 29213 grown in CAMHB medium by broth microdilution method in presence of 50 ug/ml CaCl2 and 95% human serum ultrafiltrate; assay type: functional; how it was run: as §1
[5] = system: Staphylococcus aureus; assay: Ratio of MIC for Staphylococcus aureus ATCC 29213 grown in CAMHB medium in presence of 95% dog serum to MIC for Staphylococcus aureus ATCC 29213 in presence of 95% dog serum ultrafiltrate; assay type: functional
How it was run: (§3)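 The fold increase is the mean arithmetic broth microdilution MIC in 95% serum (plus 5% CAMHB) divided by the mean MIC in 95% serum ultrafiltrate (plus 5% CAMHB). The ultrafiltrate was prepared with a 50 kDa cutoff that excludes albumin. Replicates were 8 per condition, or 4 to 8 for mouse. The same data give % bound = (1 − MIC ultrafiltrate/MIC serum) × 100.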

[6] = (§4) Protein binding in mouse serum by broth microdilution method; assay type: ADME, cell-free; conditions: read-out: PB (converted); how it was run: as §2
[7] = system: Staphylococcus aureus; assay: Antibacterial activity against Staphylococcus aureus ATCC 29213 grown in CAMHB medium by broth microdilution method in presence of 50 ug/ml CaCl2 and 95% mouse serum ultrafiltrate; assay type: functional; how it was run: as §1
[8] = system: Staphylococcus aureus; assay: Antibacterial activity against Staphylococcus aureus ATCC 29213 grown in CAMHB medium by broth microdilution method in presence of 50 ug/ml CaCl2 and 95% dog serum; assay type: functional; how it was run: as §1
[9] = system: Staphylococcus aureus; assay: Antibacterial activity against Staphylococcus aureus ATCC 29213 grown in CAMHB medium by broth microdilution method in presence of 50 ug/ml CaCl2 and 95% rat serum ultrafiltrate; assay type: functional; how it was run: as §1
[10] = system: Staphylococcus aureus; assay: Antibacterial activity against Staphylococcus aureus ATCC 29213 grown in CAMHB medium by broth microdilution method in presence of 50 ug/ml CaCl2 and 95% human serum; assay type: functional; how it was run: as §1
[11] = system: Staphylococcus aureus; assay: Ratio of MIC for Staphylococcus aureus ATCC 29213 grown in CAMHB medium in presence of 95% human serum to MIC for Staphylococcus aureus ATCC 29213 in presence of 95% human serum ultrafiltrate; assay type: functional; how it was run: as §3
[12] = Protein binding in dog serum by broth microdilution method; assay type: ADME, cell-free, Canis lupus familiaris; conditions: read-out: PB (converted); how it was run: as §2
[13] = system: Staphylococcus aureus; assay: Antibacterial activity against Staphylococcus aureus ATCC 29213 grown in CAMHB medium by broth microdilution method in presence of 50 ug/ml CaCl2; assay type: functional
How it was run: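 Broth microdilution per CLSI M7-A8 in cation-adjusted Mueller-Hinton broth with 50 μg/ml CaCl2. Arithmetic dilution steps of 5 μg/ml from 20 to 10 μg/ml, 1 μg/ml from 10 to 2, 0.5 μg/ml from 2 to 1, and 0.1 μg/ml from 1 to 0.3 μg/ml. Mean of 8 replicates.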

[14] = system: Staphylococcus aureus; assay: Antibacterial activity against Staphylococcus aureus ATCC 29213 grown in CAMHB medium by broth microdilution method in presence of 50 ug/ml CaCl2 and 95% dog serum ultrafiltrate; assay type: functional; how it was run: as §1
[15] = system: Staphylococcus aureus; assay: Antibacterial activity against Staphylococcus aureus ATCC 29213 grown in CAMHB medium by broth microdilution method in presence of 50 ug/ml CaCl2 and 95% mouse serum; assay type: functional; how it was run: as §1
[16] = system: Staphylococcus aureus; assay: Ratio of MIC for Staphylococcus aureus ATCC 29213 grown in CAMHB medium in presence of 95% mouse serum to MIC for Staphylococcus aureus ATCC 29213 in presence of 95% mouse serum ultrafiltrate; assay type: functional; how it was run: as §3
[17] = system: Staphylococcus aureus; assay: Ratio of MIC for Staphylococcus aureus ATCC 29213 grown in CAMHB medium in presence of 95% rat serum to MIC for Staphylococcus aureus ATCC 29213 in presence of 95% rat serum ultrafiltrate; assay type: functional; how it was run: as §3
[18] = system: Staphylococcus aureus; assay: Antibacterial activity against Staphylococcus aureus ATCC 29213 grown in CAMHB medium by broth microdilution method in presence of 95% dog serum; assay type: functional
How it was run: (§5)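 Broth microdilution MIC run in a matrix of 95% pooled serum, or 95% serum ultrafiltrate (50 kDa cutoff filter, albumin excluded), plus 5% CAMHB. Drug dilution steps were arithmetic and prepared in CAMHB. Means came from 8 replicates per condition (mouse 4 to 8). Dog serum came from beagles.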

[19] = system: Staphylococcus aureus; assay: Antibacterial activity against Staphylococcus aureus ATCC 29213 grown in CAMHB medium by broth microdilution method in presence of 95% human serum ultrafiltrate; assay type: functional; how it was run: as §5
[20] = system: Staphylococcus aureus; assay: Antibacterial activity against Staphylococcus aureus ATCC 29213 grown in CAMHB medium by broth microdilution method in presence of 95% rat serum; assay type: functional; how it was run: as §5
[21] = system: Staphylococcus aureus; assay: Antibacterial activity against Staphylococcus aureus ATCC 29213 grown in CAMHB medium by broth microdilution method; assay type: functional
How it was run: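 MIC determined by broth microdilution under CLSI M7-A8 conditions in cation-adjusted Mueller-Hinton broth, using arithmetic drug dilution steps.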

[22] = system: Staphylococcus aureus; assay: Antibacterial activity against Staphylococcus aureus ATCC 29213 grown in CAMHB medium by broth microdilution method in presence of 95% mouse serum ultrafiltrate; assay type: functional; how it was run: as §5
[23] = system: Staphylococcus aureus; assay: Antibacterial activity against Staphylococcus aureus ATCC 29213 grown in CAMHB medium by broth microdilution method in presence of 95% dog serum ultrafiltrate; assay type: functional; how it was run: as §5
[24] = system: Serum; assay: as §4; assay type: ADME, cell-free; how it was run: as §2
[25] = system: Staphylococcus aureus; assay: Antibacterial activity against Staphylococcus aureus ATCC 29213 grown in CAMHB medium by broth microdilution method in presence of 95% mouse serum; assay type: functional; how it was run: as §5
[26] = system: Staphylococcus aureus; assay: Antibacterial activity against Staphylococcus aureus ATCC 29213 grown in CAMHB medium by broth microdilution method in presence of 95% rat serum ultrafiltrate; assay type: functional; how it was run: as §5
[27] = system: Staphylococcus aureus; assay: Antibacterial activity against Staphylococcus aureus ATCC 29213 grown in CAMHB medium by broth microdilution method in presence of 95% human serum; assay type: functional; how it was run: as §5
[28] = Plasma protein binding in rat; assay type: ADME, cell-free; conditions: read-out: PPB
[29] = system: Staphylococcus aureus; assay: Antibacterial activity against Staphylococcus aureus ATCC 29213 grown in CAMHB medium by broth microdilution method in presence of 0.002% polysorbate 80 and 95% mouse serum; assay type: functional
How it was run: (§6)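 Broth microdilution with arithmetic drug dilutions prepared in CAMHB containing 0.002% polysorbate-80. Test medium was 95% pooled serum or 95% serum ultrafiltrate plus 5% CAMHB. Ultrafiltrate was made on 50 kDa cutoff ultrafilters, which exclude albumin. Means came from 8 replicates for human, rat and dog, and from 4 to 8 replicates for mouse.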

[30] = system: Staphylococcus aureus; assay: Antibacterial activity against Staphylococcus aureus ATCC 29213 grown in CAMHB medium by broth microdilution method in presence of 0.002% polysorbate 80 and 95% dog serum; assay type: functional; how it was run: as §6
[31] = system: Staphylococcus aureus; assay: Antibacterial activity against Staphylococcus aureus ATCC 29213 grown in CAMHB medium by broth microdilution method in presence of 0.002% polysorbate 80 and 95% mouse serum ultrafiltrate; assay type: functional; how it was run: as §6
[32] = system: Staphylococcus aureus; assay: Antibacterial activity against Staphylococcus aureus ATCC 29213 grown in CAMHB medium by broth microdilution method in presence of 0.002% polysorbate 80 and 95% dog serum ultrafiltrate; assay type: functional; how it was run: as §6
[33] = system: Staphylococcus aureus; assay: Antibacterial activity against Staphylococcus aureus ATCC 29213 grown in CAMHB medium by broth microdilution method in presence of 0.002% polysorbate 80 and 95% human serum ultrafiltrate; assay type: functional; how it was run: as §6
[34] = molecular target: Albumin (Homo sapiens, UniProt P02768); assay: Binding affinity to human serum albumin at 0.2 ug/ml; assay type: ADME
Chain of Albumin (P02768 whole entry): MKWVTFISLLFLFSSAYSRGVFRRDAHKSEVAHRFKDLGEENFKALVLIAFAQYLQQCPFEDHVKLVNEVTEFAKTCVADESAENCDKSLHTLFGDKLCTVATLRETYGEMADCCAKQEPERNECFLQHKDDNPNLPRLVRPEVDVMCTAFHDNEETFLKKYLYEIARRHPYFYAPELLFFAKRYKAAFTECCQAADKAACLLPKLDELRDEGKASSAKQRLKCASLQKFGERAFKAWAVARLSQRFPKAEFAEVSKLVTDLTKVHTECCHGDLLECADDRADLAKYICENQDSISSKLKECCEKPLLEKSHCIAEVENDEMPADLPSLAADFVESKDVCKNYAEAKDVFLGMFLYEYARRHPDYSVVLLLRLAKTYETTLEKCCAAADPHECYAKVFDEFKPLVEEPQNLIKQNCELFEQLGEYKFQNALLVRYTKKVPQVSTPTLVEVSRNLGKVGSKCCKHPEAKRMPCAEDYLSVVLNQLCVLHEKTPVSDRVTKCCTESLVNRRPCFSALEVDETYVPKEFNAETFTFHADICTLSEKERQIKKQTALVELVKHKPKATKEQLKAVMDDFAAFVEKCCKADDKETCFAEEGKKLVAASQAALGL

[35] = system: Staphylococcus aureus; assay: Antibacterial activity against Staphylococcus aureus ATCC 29213 grown in CAMHB medium by broth microdilution method in presence of 0.002% polysorbate 80 and 95% human serum; assay type: functional; how it was run: as §6
[36] = system: Staphylococcus aureus; assay: Antibacterial activity against Staphylococcus aureus ATCC 29213 grown in CAMHB medium by broth microdilution method in presence of 0.002% polysorbate 80; assay type: functional
How it was run: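 Broth microdilution per CLSI M7-A8 in cation-adjusted Mueller-Hinton broth with 0.002% polysorbate-80. Arithmetic dilution steps of 0.5 μg/ml from 3 to 1 μg/ml, 0.1 μg/ml from 1 to 0.3, 0.05 μg/ml from 0.3 to 0.1, and 0.01 μg/ml from 0.1 to 0.04 μg/ml. Mean of 8 replicates.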

[37] = system: Staphylococcus aureus; assay: Antibacterial activity against Staphylococcus aureus ATCC 29213 grown in CAMHB medium by broth microdilution method in presence of 0.002% polysorbate 80 and 95% rat serum; assay type: functional; how it was run: as §6
[38] = Plasma protein binding in human by broth microdilution method; assay type: ADME, cell-free; conditions: read-out: PPB (converted)
[39] = Plasma protein binding in human at 1 to 91 ug/ml by DCC adsorption method; assay type: ADME, cell-free; conditions: read-out: PB (converted)
[40] = system: Staphylococcus aureus; assay: Antibacterial activity against Staphylococcus aureus ATCC 29213 grown in CAMHB medium by broth microdilution method in presence of 0.002% polysorbate 80 and 95% rat serum ultrafiltrate; assay type: functional; how it was run: as §6

CCCCCCCCCC(=O)N[C@@H](Cc1c[nH]c2ccccc12)C(=O)N[C@H](CC(N)=O)C(=O)N[C@@H](CC(=O)O)C(=O)N[C@@H]1C(=O)NCC(=O)N[C@@H](CCCN)C(=O)N[C@@H](CC(=O)O)C(=O)N[C@H](C)C(=O)N[C@@H](CC(=O)O)C(=O)NCC(=O)N[C@H](CO)C(=O)N[C@@H]([C@H](C)CC(=O)O)C(=O)N[C@@H](CC(=O)c2ccccc2N)C(=O)O[C@@H]1C
MIC [1]: 1.56 mg/L | fraction unbound [2]: 0.171 | fraction unbound [3]: 0.344 | MIC [4]: 0.513 mg/L | Ratio [5]: 3.9 | fraction unbound [6]: 0.24 | MIC [7]: 3 mg/L | MIC [8]: 2.5 mg/L | MIC [9]: 0.538 mg/L | MIC [10]: 3 mg/L | Ratio [11]: 5.8 | fraction unbound [12]: 0.255 | MIC [13]: 0.975 mg/L | MIC [14]: 0.638 mg/L | MIC [15]: 12.5 mg/L | Ratio [16]: 4.2 | Ratio [17]: 2.9

CO/N=C(\C(=O)N[C@@H]1C(=O)N2C(C(=O)O)=C(CSc3nc(=O)c(O)nn3C)CS[C@H]12)c1csc(N)n1 [CEFTRIAXONE]
MIC [18]: 1.38 mg/L | MIC [19]: 2.88 mg/L | fraction unbound [2]: 0.074 | MIC [20]: 5.88 mg/L | MIC [21]: 3.5 mg/L (≈ 6.31 µM) | fraction unbound [3]: 0.66 | MIC [22]: 3.75 mg/L | Ratio [5]: 1.3 | MIC [23]: 1.09 mg/L | Protein binding [24]: 37.5% | Ratio [11]: 13.5 | fraction unbound [12]: 0.791 | MIC [25]: 6 mg/L | MIC [26]: 3.88 mg/L | Ratio [16]: 1.6 | Ratio [17]: 1.5 | MIC [27]: 38.8 mg/L

CN[C@H](CC(C)C)C(=O)N[C@H]1C(=O)N[C@@H](CC(N)=O)C(=O)N[C@H]2C(=O)N[C@H]3C(=O)N[C@H](C(=O)N[C@H](C(=O)O)c4cc(O)cc(O)c4-c4cc3ccc4O)[C@H](O[C@H]3C[C@](C)(N)[C@@H](O)[C@H](C)O3)c3ccc(c(Cl)c3)Oc3cc2cc(c3O[C@@H]2O[C@H](CO)[C@@H](O)[C@H](O)[C@H]2O[C@H]2C[C@](C)(NCc3ccc(-c4ccc(Cl)cc4)cc3)[C@@H](O)[C@H](C)O2)Oc2ccc(cc2Cl)[C@H]1O [ORITAVANCIN]
fraction unbound [28]: < 0.2 | MIC [29]: 0.538 mg/L | Ratio [5]: 7.8 | MIC [30]: 0.475 mg/L | MIC [31]: 0.079 mg/L | MIC [32]: 0.061 mg/L | Ratio [11]: 5.5 | MIC [33]: 0.14 mg/L | fraction unbound at 0.2 ug/ml [34]: 0.21 | MIC [35]: 0.775 mg/L | MIC [36]: 0.08 mg/L | MIC [37]: 0.313 mg/L | fraction unbound [38]: 0.125 | Ratio [16]: 6.8 | fraction unbound [39]: 0.143 | Ratio [17]: 5.7 | MIC [40]: 0.055 mg/L
